Experimental data published in ChEMBL document CHEMBL1138564, “Microwave-induced synthesis and anti-microbial activities of 7,10,11,12-tetrahydrobenzo[c]acridin-8(9H)-one derivatives” (2009).

Experiments:
Format in all cases: functional
Aspergillus niger = experiment: Antimicrobial activity against Aspergillus niger NCIM 902 at 10 ug/disk after 72 hrs by disk diffusion method; details: NCIM 902, 72 h, read-out: DIZ
Outline: (§1)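 Disc diffusion on Sabouraud's dextrose agar. 100 µl of fungal suspension at 10⁶ CFU/ml is spread on the plate. Discs carry test compounds at two loadings in DMSO; DMSO alone is the negative control. Clotrimazole disc is the positive reference. Plates are incubated at 27 °C for 72 h, and the zone of inhibition diameter is measured.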

Aspergillus flavus = experiment: Antimicrobial activity against Aspergillus flavus NCIM 902 at 10 ug/disk after 72 hrs by disk diffusion method; details: NCIM 535, 72 h, in the assay text read “NCIM 535” for “NCIM 902”, read-out: DIZ; outline: as §1
Rhodotorula mucilaginosa = experiment: Antimicrobial activity against Rhodotorula rubra NCIM 3174 at 10 ug/disk after 72 hrs by disk diffusion method; details: NCIM 3174, 72 h, read-out: DIZ
Outline: (§2)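 Clotrimazole reference disc at 10 µg/disc. Fungal inoculum of 100 µl at 10⁶ CFU/ml was spread on Sabouraud's dextrose agar and incubated at 27 °C for 72 h. The read-out was inhibition zone diameter.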

Aspergillus fumigatus = experiment: Antimicrobial activity against Aspergillus fumigatus NCIM 902 at 10 ug/disk after 72 hrs by disk diffusion method; details: NCIM 902, 72 h, read-out: DIZ; outline: as §1
Aspergillus parasiticus = experiment: Antimicrobial activity against Aspergillus parasiticus NCIM 904 at 10 ug/disk after 72 hrs by disk diffusion method; details: NCIM 904, 72 h, read-out: DIZ; outline: as §1
Penicillium chrysogenum = experiment: Antimicrobial activity against Penicillium chrysogenum NCIM 707 at 10 ug/disk after 72 hrs by disk diffusion method; details: NCIM 707, 72 h, read-out: DIZ; outline: as §1
Lipomyces lipofer = experiment: Antimicrobial activity against Lipomyces lipofer NCIM 3252 at 10 ug/disk after 72 hrs by disk diffusion method; details: NCIM 3252, 72 h, read-out: DIZ; outline: as §1
Trichoderma viride = experiment: Antimicrobial activity against Trichoderma viride NCIM 1195 at 10 ug/disk after 72 hrs by disk diffusion method; details: NCIM 1195, 72 h, read-out: DIZ; outline: as §2

SMILES: Clc1ccccc1C(c1ccccc1)(c1ccccc1)n1ccnc1 [CLOTRIMAZOLE]
- zone of inhibition at 10 µg/disc (Aspergillus niger): 16 mm
- zone of inhibition at 10 µg/disc (Aspergillus flavus): 16 mm
- zone of inhibition at 10 µg/disc (Rhodotorula mucilaginosa): 17 mm
- zone of inhibition at 10 µg/disc (Aspergillus fumigatus): 18 mm
- zone of inhibition at 10 µg/disc (Aspergillus parasiticus): 18 mm
- zone of inhibition at 10 µg/disc (Penicillium chrysogenum): 21 mm
- zone of inhibition at 10 µg/disc (Lipomyces lipofer): 18 mm
- zone of inhibition at 10 µg/disc (Trichoderma viride): 19 mm
